Measurements as given in ChEMBL document CHEMBL1932969, “Acyl derivatives of boswellic acids as inhibitors of NF-κB and STATs” (Bioorg Med Chem Lett, 2012).
Active and inactive are the calls of the source. The rule behind the calls is not given here.

Tests used:
[1] = target: Transcription factor p65 (Homo sapiens) (UniProt Q04206); test: Inhibition of NF-kappaB p65 subunit protein expression in p53-deficient human HL60 cells at 20 uM after 6 hrs by Western blot analysis; type: cell-based; settings: HL-60
Chain of Transcription factor p65 (Homo sapiens) (Q04206 whole entry): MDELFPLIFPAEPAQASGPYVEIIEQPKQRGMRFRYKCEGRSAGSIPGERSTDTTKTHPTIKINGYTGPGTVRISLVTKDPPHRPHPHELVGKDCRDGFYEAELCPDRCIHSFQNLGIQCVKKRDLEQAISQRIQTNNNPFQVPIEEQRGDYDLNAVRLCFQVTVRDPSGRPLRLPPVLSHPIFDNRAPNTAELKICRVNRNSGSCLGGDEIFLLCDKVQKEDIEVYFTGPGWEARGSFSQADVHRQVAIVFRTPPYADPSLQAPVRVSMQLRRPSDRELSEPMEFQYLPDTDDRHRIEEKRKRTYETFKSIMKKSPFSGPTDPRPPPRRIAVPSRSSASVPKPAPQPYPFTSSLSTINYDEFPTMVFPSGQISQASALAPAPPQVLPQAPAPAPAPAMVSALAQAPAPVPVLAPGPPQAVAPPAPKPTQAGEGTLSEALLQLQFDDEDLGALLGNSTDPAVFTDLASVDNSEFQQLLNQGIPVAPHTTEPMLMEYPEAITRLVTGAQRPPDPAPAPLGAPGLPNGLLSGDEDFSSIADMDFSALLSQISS
Summary of the method: (§1)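 HL-60 cells treated with or without compound (20 and 50 µM) for 6 h. Total cell lysates (70 µg protein) are run on 10% SDS–PAGE and immunoblotted for NF-κB p50 and p65.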

[2] = test system: HL-60; test: Induction of apoptosis in p53-deficient human HL60 cells at 50 uM after 6 hrs by FITC-conjugated annexinV/PI-based flow cytometric analysis; type: functional
Summary of the method: (§2)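 HL-60 cells incubated with each analog at 50 µM for 6 h, stained with annexin V-FITC/propidium iodide and analysed by flow cytometry. Lower right quadrant is apoptotic, upper right post-apoptotic, upper left necrotic. Three experiments, with representative dot plots shown.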

[3] = target: Transcription factor p65 (Homo sapiens) (UniProt Q04206); test: Inhibition of NF-kappaB p65 subunit protein expression in p53-deficient human HL60 cells at 50 uM after 6 hrs by Western blot analysis; type: cell-based; settings: HL-60; summary of the method: as §1
[4] = test system: HL-60; test: Induction of apoptosis in p53-deficient human HL60 cells assessed as apoptotic cells at 50 uM after 6 hrs by FITC-conjugated annexinV/PI-based flow cytometric analysis (reference value: 5 %); type: functional; summary of the method: as §2
[5] = Cytotoxicity against human HGF cells after 48 hrs by MTT assay; type: cell-based
Summary of the method: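 Cell proliferation measured by MTT. Cells are incubated with each analog for 48 h at the indicated concentrations, then MTT reduction is read as an index of viability. OD of the untreated control is taken as 100% viability, and IC50 is derived from this.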

[6] = target: T1, Signal transducer and activator of transcription 6 (Homo sapiens) (UniProt P42226); test: Inhibition of STAT6 Tyr641 phosphorylation in p53-deficient human HL60 cells at 20 to 50 uM after 6 hrs by Western blot analysis; type: cell-based; settings: HL-60
T1 sequence (whole entry): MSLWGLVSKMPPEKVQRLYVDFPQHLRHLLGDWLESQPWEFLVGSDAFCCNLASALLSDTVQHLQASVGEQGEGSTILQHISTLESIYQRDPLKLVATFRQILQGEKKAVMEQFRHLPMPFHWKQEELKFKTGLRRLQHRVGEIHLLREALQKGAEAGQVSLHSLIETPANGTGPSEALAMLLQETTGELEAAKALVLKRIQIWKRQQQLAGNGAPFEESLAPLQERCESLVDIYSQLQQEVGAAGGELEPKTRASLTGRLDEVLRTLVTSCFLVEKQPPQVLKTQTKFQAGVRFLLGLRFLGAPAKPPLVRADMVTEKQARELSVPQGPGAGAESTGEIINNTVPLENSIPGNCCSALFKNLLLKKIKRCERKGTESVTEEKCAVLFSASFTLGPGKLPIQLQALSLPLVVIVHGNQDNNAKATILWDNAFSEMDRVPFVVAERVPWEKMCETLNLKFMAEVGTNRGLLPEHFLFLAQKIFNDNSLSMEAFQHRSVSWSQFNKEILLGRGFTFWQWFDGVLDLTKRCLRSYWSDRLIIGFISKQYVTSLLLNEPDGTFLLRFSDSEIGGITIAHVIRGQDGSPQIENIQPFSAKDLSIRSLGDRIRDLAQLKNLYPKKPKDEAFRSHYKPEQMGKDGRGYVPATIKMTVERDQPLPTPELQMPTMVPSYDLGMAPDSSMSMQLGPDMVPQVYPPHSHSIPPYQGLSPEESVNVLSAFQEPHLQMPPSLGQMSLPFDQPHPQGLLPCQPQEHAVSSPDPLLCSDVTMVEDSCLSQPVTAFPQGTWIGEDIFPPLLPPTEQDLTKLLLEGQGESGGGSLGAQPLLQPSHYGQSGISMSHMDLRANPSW

[7] = test system: HL-60; test: Induction of apoptosis in p53-deficient human HL60 cells assessed as DNA fragmentation at 50 uM after 6 hrs by agarose gel electrophoresis; type: functional, cell-based
Summary of the method: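 2 × 10⁶ HL-60 cells treated with derivatives at 50 µM for 6 h, then scored for an apoptotic DNA ladder of 180–200 bp fragments or multiples. The positive control is 4 µM camptothecin for 6 h.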

[8] = test system: HEp-2; test: Anticancer activity against human Hep2 cells assessed as growth inhibition at 50 uM after 48 hrs by SRB assay; type: functional; settings: HEp-2, 48 h, read-out: GI
Summary of the method: (§3)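 Cells exposed to test compounds at 50 µM for 48 h. Read-out is percent growth inhibition, with SEM given. 5-Fluorouracil and adriamycin serve as reference agents.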

[9] = test system: HL-60; test: Inhibition of NF-kappaB p50 subunit protein expression in p53-deficient human HL60 cells at 50 uM after 6 hrs by Western blot analysis; type: cell-based; summary of the method: as §1
[10] = test system: HT-29; test: Anticancer activity against human HT-29 cells assessed as growth inhibition at 50 uM after 48 hrs by SRB assay; type: functional; settings: HT-29, 48 h, read-out: GI; summary of the method: as §3
[11] = test system: HL-60; test: Inhibition of STAT3beta protein expression in p53-deficient human HL60 cells at 20 to 50 uM after 6 hrs by Western blot analysis; type: cell-based

inhibition [1]: 90%
inhibition [3]: 90%
inhibition [6]: Active
SMILES: CCCC(=O)O[C@@H]1CC[C@@]2(C)[C@@H](CC[C@]3(C)[C@@H]2C(=O)C=C2[C@@H]4[C@@H](C)[C@H](C)CC[C@]4(C)CC[C@]23C)[C@@]1(C)C(=O)O
Activity [2]: 80%
Activity [4]: 32%
IC50 [5]: 80 µM
Activity [7]: Active
inhibition of growth at 50 µM [8]: 98%
inhibition [9]: Active
inhibition of growth at 50 µM [10]: 96%
inhibition [11]: Active
